Active and inactive are the calls of the source. No cut-off for these calls is given here.
Assays:
[1] = molecular target: Sodium-dependent noradrenaline transporter (Homo sapiens) (UniProt P23975); test: Displacement of [125I]-RTI-55 from human recombinant NET expressed in MDCK cells at 10 uM relative to control; assay type: cell-based
How it was run: (§1)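 Tested once at 10 μM in a commercial radioligand binding panel of 68 GPCRs, ion channels, kinases and transporters. Activity is given as displacement of each radioligand relative to control.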

Rattus norvegicus [2] = species: Rattus norvegicus; test: Displacement of [3H]-GABA from GABA transporter in rat cerebral cortex at 10 uM relative to control; assay type: tissue-based; how it was run: as §1
[3] = molecular target: Substance-P receptor (Homo sapiens) (UniProt P25103); test: Displacement of [3H]-Substance P from human recombinant tachykinin NK1 receptor expressed in CHO cells at 10 uM relative to control; assay type: cell-based
Substance-P receptor (Homo sapiens), sequence (P25103 whole entry): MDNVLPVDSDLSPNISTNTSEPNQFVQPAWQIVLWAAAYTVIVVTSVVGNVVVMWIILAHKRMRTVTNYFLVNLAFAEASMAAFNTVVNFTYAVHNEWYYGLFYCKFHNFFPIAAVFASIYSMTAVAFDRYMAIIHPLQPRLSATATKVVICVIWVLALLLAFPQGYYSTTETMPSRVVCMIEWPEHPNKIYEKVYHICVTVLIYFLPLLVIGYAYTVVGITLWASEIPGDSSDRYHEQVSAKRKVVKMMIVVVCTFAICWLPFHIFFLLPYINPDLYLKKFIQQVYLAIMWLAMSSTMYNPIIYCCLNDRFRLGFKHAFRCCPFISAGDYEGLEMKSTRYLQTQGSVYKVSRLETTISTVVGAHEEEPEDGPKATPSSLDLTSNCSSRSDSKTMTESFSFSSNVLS

Rattus norvegicus [4] = species: Rattus norvegicus; test: Displacement of [3H]-Batrachotoxin from sodium channel site 2 in rat brain at 10 uM relative to control; assay type: tissue-based; how it was run: as §1
[5] = molecular target: 5-hydroxytryptamine receptor 1A (Homo sapiens) (UniProt P08908); test: Displacement of [3H]-8-OH-DPAT from human recombinant 5-HT1A receptor expressed in CHO-K1 cells at 10 uM relative to control; assay type: cell-based; how it was run: as §1
5-hydroxytryptamine receptor 1A (Homo sapiens), sequence (P08908 whole entry): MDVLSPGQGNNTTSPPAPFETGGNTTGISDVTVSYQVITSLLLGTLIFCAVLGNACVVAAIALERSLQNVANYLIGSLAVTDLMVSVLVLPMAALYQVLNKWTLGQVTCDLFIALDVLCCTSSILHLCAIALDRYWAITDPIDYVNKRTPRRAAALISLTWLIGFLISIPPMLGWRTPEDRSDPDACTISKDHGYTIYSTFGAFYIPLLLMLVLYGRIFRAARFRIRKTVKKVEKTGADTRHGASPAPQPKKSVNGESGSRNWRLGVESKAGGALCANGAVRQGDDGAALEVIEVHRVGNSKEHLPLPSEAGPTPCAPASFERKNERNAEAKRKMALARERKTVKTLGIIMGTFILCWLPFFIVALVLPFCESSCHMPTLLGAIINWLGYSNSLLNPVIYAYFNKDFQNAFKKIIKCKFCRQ

[6] = molecular target: 5-hydroxytryptamine receptor 3A (Homo sapiens) (UniProt P46098); test: Displacement of [3H]-GR-65630 from human recombinant 5-HT3 receptor expressed in HEK293 cells at 10 uM relative to control; assay type: cell-based; how it was run: as §1
Mesocricetus auratus = species: Mesocricetus auratus; test: Displacement of [3H]-Glyburide from ATP-sensitive potassium channel in hamster pancreatic HIT-T15 beta cells at 10 uM relative to control; how it was run: as §1
Mus musculus = species: Mus musculus; test: Displacement of [3H]-PDBu from phorbol ester receptor in mouse brain at 10 uM relative to control; assay type: tissue-based; how it was run: as §1
[7] = molecular target: Delta-type opioid receptor (Homo sapiens) (UniProt P41143); test: Displacement of [3H]-Naltrindole from human recombinant delta opioid receptor expressed in HEK293 cells at 10 uM relative to control; assay type: cell-based; how it was run: as §1
[8] = molecular target: Muscarinic acetylcholine receptor M3 (Homo sapiens) (UniProt P20309); test: Displacement of [3H]-N-Methylscopolamine from human recombinant muscarinic M3 receptor expressed in CHO-K1 cells at 10 uM relative to control; assay type: cell-based; how it was run: as §1
[9] = molecular target: Cysteinyl leukotriene receptor 1 (Homo sapiens) (UniProt Q9Y271); test: Displacement of [3H]-LTD4 from human recombinant leukotriene cysteinyl CysLT1 receptor expressed in CHO-K1 cells at 10 uM relative to control; assay type: cell-based; how it was run: as §1
[10] = molecular target: Histamine H1 receptor (Homo sapiens) (UniProt P35367); test: Displacement of [3H]-Pyrilamine from human recombinant histamine H1 receptor expressed in CHO-K1 cells at 10 uM relative to control; assay type: cell-based
Histamine H1 receptor (Homo sapiens), sequence (P35367 whole entry): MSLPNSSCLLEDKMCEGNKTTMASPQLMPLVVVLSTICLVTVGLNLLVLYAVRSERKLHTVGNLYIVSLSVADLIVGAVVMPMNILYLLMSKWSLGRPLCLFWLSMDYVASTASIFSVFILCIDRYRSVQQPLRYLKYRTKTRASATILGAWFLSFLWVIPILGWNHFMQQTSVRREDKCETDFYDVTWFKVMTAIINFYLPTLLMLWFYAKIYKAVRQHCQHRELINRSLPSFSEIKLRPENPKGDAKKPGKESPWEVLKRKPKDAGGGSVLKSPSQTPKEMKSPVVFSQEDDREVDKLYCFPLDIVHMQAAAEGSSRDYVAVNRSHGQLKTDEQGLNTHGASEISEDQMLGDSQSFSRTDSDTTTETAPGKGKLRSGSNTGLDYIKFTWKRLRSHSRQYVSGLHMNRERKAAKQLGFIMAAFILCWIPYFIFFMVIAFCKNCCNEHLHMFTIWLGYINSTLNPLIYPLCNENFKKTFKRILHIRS

[11] = molecular target: Histamine H3 receptor (Homo sapiens) (UniProt Q9Y5N1); test: Displacement of [3H]-N(-)-alpha-Methylhistamine from human recombinant histamine H3 receptor expressed in CHO-K1 cells at 10 uM relative to control; assay type: cell-based; how it was run: as §1
[12] = molecular target: Histamine H2 receptor (Homo sapiens) (UniProt P25021); test: Displacement of [125I]-Aminopotentidine from human recombinant histamine H2 receptor expressed in CHO-K1 cells at 10 uM relative to control; assay type: cell-based; how it was run: as §1
Histamine H2 receptor (Homo sapiens), sequence (P25021 whole entry): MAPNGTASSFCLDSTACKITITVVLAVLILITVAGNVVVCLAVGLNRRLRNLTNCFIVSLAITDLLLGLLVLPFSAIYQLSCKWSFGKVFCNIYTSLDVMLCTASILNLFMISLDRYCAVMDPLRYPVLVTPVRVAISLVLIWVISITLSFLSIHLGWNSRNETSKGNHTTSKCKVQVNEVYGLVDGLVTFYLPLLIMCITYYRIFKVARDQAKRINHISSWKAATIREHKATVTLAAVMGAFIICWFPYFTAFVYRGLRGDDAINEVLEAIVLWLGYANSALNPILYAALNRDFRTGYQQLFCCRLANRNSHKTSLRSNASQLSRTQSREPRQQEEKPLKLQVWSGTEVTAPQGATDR

Rattus norvegicus [13] = species: Rattus norvegicus; test: Displacement of [3H]-Kainic acid from kainate receptor in cerebellum-less rat brain homogenate at 10 uM relative to control; assay type: tissue-based; how it was run: as §1
[14] = molecular target: Gamma-aminobutyric acid type B receptor subunit 1 (Homo sapiens) (UniProt Q9UBS5); test: Displacement of [3H]-CGP-54626 from human recombinant GABAB1A receptor expressed in CHO cells at 10 uM relative to control; assay type: cell-based; how it was run: as §1
[15] = molecular target: Glucocorticoid receptor (Homo sapiens) (UniProt P04150); test: Displacement of [3H]-Dexamethasone from human recombinant glucocorticoid receptor at 10 uM relative to control; how it was run: as §1
Glucocorticoid receptor (Homo sapiens), sequence (P04150 whole entry): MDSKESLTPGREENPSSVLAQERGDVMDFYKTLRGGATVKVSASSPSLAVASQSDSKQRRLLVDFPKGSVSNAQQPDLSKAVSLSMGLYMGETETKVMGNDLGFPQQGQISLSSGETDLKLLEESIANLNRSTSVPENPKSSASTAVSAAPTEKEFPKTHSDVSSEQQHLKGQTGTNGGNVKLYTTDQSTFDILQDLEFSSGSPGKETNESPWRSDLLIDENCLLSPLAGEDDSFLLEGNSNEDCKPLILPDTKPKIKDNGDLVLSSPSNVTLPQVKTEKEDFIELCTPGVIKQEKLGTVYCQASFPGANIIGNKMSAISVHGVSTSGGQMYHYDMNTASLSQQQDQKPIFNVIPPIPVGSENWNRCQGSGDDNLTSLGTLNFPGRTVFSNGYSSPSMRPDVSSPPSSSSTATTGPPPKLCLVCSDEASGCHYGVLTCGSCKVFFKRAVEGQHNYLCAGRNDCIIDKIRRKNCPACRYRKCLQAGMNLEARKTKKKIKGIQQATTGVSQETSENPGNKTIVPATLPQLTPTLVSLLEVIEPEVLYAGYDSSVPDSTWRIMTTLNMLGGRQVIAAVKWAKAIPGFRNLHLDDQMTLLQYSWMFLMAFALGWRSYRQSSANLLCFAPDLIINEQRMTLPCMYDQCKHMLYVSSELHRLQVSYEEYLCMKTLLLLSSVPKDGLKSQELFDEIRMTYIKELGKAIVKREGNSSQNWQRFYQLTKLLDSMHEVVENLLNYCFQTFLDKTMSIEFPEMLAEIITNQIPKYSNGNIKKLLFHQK

Rattus norvegicus [16] = species: Rattus norvegicus; test: Displacement of [3H]-Flunitrazepam from central-type GABAA receptor flunitrazepam binding site in cerebellum-less rat brain homogenate at 10 uM relative to control; assay type: tissue-based; how it was run: as §1
[17] = molecular target: Epidermal growth factor receptor (Homo sapiens) (UniProt P00533); test: Displacement of [125I]-EGF from epidermal growth factor receptor in human A431 cells at 10 uM relative to control; assay type: cell-based; conditions: A-431; how it was run: as §1
Epidermal growth factor receptor (Homo sapiens), sequence (P00533 whole entry): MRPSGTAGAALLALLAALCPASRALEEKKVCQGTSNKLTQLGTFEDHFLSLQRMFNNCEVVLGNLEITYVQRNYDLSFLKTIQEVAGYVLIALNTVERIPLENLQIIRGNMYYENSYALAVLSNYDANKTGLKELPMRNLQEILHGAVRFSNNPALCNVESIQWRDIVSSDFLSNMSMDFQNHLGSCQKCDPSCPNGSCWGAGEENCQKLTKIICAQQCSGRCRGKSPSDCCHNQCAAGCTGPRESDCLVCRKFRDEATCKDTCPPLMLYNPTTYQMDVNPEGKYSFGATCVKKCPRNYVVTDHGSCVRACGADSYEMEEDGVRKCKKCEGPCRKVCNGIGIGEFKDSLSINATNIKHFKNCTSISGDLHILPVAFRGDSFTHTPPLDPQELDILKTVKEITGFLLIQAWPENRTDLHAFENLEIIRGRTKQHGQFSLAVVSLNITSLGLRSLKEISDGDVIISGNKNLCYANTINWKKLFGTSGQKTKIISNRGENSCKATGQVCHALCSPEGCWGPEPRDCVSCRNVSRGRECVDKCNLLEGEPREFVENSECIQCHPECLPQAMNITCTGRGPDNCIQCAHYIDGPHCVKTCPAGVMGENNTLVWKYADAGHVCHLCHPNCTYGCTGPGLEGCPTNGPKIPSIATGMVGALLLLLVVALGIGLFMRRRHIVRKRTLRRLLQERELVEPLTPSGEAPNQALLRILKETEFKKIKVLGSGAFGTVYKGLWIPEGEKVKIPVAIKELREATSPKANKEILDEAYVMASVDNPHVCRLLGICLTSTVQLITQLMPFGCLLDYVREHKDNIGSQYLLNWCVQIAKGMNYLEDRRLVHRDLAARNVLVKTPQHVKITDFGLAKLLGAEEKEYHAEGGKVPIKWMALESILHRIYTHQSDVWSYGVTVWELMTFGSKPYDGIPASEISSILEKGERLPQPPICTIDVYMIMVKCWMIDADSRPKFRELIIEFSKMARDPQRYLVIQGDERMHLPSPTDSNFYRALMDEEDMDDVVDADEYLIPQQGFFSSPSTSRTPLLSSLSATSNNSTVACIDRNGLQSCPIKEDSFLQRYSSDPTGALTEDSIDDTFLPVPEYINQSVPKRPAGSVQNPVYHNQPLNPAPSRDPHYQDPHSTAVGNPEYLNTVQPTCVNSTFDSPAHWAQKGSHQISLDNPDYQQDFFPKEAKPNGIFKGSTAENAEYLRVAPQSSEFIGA

[18] = molecular target: D(1A) dopamine receptor (Homo sapiens) (UniProt P21728); test: Displacement of [3H]-SCH-23390 from human recombinant dopamine D1 receptor expressed in CHO cells at 10 uM relative to control; assay type: cell-based
[19] = molecular target: D(2) dopamine receptor (Homo sapiens) (UniProt P14416); test: Displacement of [3H]-Spiperone from human recombinant dopamine D2S receptor expressed in CHO cells at 10 uM relative to control; assay type: cell-based
[20] = molecular target: Cannabinoid receptor 1 (Homo sapiens) (UniProt P21554); test: Displacement of [3H]-SR141716A from human recombinant CB1 receptor expressed in rat Chem-1 cells at 10 uM relative to control; assay type: cell-based
Cannabinoid receptor 1 (Homo sapiens), sequence (P21554 whole entry): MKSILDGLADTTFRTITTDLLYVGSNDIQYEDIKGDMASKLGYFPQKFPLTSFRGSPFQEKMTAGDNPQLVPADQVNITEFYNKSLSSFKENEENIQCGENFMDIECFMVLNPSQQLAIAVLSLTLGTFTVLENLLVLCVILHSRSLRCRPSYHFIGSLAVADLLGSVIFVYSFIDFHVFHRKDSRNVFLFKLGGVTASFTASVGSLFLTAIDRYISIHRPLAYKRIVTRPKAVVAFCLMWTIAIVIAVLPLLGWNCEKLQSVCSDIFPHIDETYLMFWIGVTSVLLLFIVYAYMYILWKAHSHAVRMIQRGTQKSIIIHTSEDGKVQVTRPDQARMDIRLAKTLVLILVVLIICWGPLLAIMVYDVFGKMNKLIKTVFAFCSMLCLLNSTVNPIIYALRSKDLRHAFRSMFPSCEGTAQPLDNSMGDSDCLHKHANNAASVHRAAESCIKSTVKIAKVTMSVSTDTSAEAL

Rattus norvegicus [21] = species: Rattus norvegicus; test: Displacement of [3H]-Nitrendipine from L-type calcium channel dihydropyridine binding site in rat cerebral cortex at 10 uM relative to control; assay type: tissue-based; how it was run: as §1
[22] = molecular target: L-type calcium channel, benzothiazepine binding site (Rattus norvegicus, UniProt P22002+P27732+Q02485); test: Displacement of [3H]-Diltiazem from L-Type calcium channel benzothiazepine binding site in rat brain at 10 uM relative to control; assay type: tissue-based; conditions: probe [3H]-Diltiazem
[23] = molecular target: B1 bradykinin receptor (Homo sapiens) (UniProt P46663); test: Displacement of [3H]-(Des-Arg10)-Kallidin from bradykinin B1 receptor in human IMR90 cells at 10 uM relative to control; assay type: cell-based; conditions: IMR-90; how it was run: as §1
[24] = molecular target: Beta-1 adrenergic receptor (Homo sapiens) (UniProt P08588); test: Displacement of [125I]-Cyanopindolol from human recombinant adrenergic beta1 receptor expressed in CHO-K1 cells at 10 uM relative to control; assay type: cell-based; how it was run: as §1
[25] = molecular target: Alpha-2A adrenergic receptor (Homo sapiens) (UniProt P08913); test: Displacement of [3H]-Rauwolscine from human recombinant adrenergic alpha2A receptor expressed in CHO-K1 cells at 10 uM relative to control; assay type: cell-based
[26] = molecular target: Metabotropic glutamate receptor 7 (Rattus norvegicus) (UniProt P35400); test: Allosteric modulation of rat mGlu7 receptor expressed in HEK293 cells coexpressing G protein-activated inward rectifier potassium channel assessed as effect on L-AP4-induced thallium flux at 10 uM; assay type: cell-based
[27] = molecular target: Metabotropic glutamate receptor 4 (Rattus norvegicus) (UniProt P31423); test: Allosteric modulation of rat mGlu4 receptor expressed in HEK293 cells coexpressing G protein-activated inward rectifier potassium channel assessed as effect on glutamate-induced thallium flux at 10 uM; assay type: cell-based
[28] = molecular target: Metabotropic glutamate receptor 3 (Rattus norvegicus) (UniProt P31422); test: Allosteric modulation of rat mGlu3 receptor expressed in HEK293 cells coexpressing G protein-activated inward rectifier potassium channel assessed as effect on glutamate-induced thallium flux at 10 uM; assay type: cell-based
[29] = molecular target: Metabotropic glutamate receptor 2 (Rattus norvegicus) (UniProt P31421); test: Allosteric modulation of rat mGlu2 receptor expressed in HEK293 cells coexpressing G protein-activated inward rectifier potassium channel assessed as effect on glutamate-induced thallium flux at 10 uM; assay type: cell-based
[30] = Cmax in CD-1 mouse brain at 10 mg/kg, ip by LC-MS/MS analysis; assay type: ADME, organism-based; parameters: dose 10 mg/kg, route intraperitoneal

Sodium-dependent noradrenaline transporter (Homo sapiens), sequence (P23975 whole entry): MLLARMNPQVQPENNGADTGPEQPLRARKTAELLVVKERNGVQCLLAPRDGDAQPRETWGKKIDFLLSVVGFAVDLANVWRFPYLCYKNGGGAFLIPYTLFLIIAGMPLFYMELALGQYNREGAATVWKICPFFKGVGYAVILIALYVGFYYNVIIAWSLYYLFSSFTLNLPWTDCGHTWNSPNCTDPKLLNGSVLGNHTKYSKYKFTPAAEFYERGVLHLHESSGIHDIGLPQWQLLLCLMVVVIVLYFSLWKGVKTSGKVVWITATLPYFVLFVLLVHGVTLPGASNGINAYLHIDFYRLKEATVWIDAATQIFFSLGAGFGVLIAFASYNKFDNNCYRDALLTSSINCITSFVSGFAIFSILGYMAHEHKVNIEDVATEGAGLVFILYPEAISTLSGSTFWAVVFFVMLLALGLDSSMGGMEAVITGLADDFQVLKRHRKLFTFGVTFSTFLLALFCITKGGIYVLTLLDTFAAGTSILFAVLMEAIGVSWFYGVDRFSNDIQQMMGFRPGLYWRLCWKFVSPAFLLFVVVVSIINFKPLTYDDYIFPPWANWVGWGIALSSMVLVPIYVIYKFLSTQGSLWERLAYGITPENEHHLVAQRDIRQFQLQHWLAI

For `Cc1csc(NC(=O)c2cc(F)cc(Oc3cncnc3)c2)n1`, the inhibition [1] was > 35%, the inhibition (Rattus norvegicus [2]) was > 35% and the inhibition [3] was > 35%. The inhibition (Rattus norvegicus [4]) was > 35%, the inhibition [5] was > 35% and the inhibition [6] was > 35%. For the same molecule, the inhibition (Mesocricetus auratus) was > 35%, the inhibition (Mus musculus) was > 35% and the inhibition [7] was > 35%. The inhibition [8] was > 35%, the inhibition [9] was > 35% and the inhibition [10] was > 35%. The inhibition [11] was > 35%, the inhibition [12] was > 35% and the inhibition (Rattus norvegicus [13]) was > 35%. For the same molecule, the inhibition [14] was > 35%, the inhibition [15] was > 35% and the inhibition (Rattus norvegicus [16]) was > 35%. For the same molecule, the inhibition [17] was > 35%, the inhibition [18] was > 35% and the inhibition [19] was > 35%. The inhibition [20] was > 35%, the inhibition (Rattus norvegicus [21]) was > 35% and the inhibition at 10 µM [22] was > 35%. For the same molecule, the inhibition [23] was > 35%, the inhibition [24] was > 35% and the inhibition [25] was > 35%. The Activity [26] was “inactive”, the Activity [27] was “inactive” and the Activity [28] was “inactive”. For the same molecule, the Activity [29] was “inactive” and the Cmax [30] was 1350 ng/g.
